The test system of experiment [1] is Anopheles gambiae. Nature of the experiment: Antilarval activity against third-instar larvae of Anopheles gambiae assessed as mortality at 1000 ug/L after 72 hrs. The class given is functional. Summed up:
(§1)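 Third-instar larvae came from a laboratory An. gambiae colony originally from MR4. Groups of 12–15 larvae were held at 25°C in distilled water with larval food. Compound was added from an acetone or water stock to final 50 or 1000 μg/L, with a solvent-only control. Treatments and controls were run four times, and mortality was scored at 72 h.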

The subject of experiment [2] is Anopheles gambiae. Nature of the experiment: Antilarval activity against third-instar larvae of Anopheles gambiae assessed as mortality at 50 ug/L after 72 hrs. The class given is functional. Summed up:
as §1

Experiment [3] concerns Trametes versicolor. Nature of the experiment: Inhibition of Trametes versicolor laccase.
The test system of experiment [4] is Trametes versicolor.
Experiment [5] concerns Trametes versicolor. The source holds these as a separate data set.
Experiment [6] concerns Anopheles gambiae. Nature of the experiment: Antilarval activity against third-instar larvae of Anopheles gambiae assessed as effect on cuticle development by microscopic analysis relative to control. The class given is functional.
For another experiment, the system named is Culex pipiens molestus. Nature of the experiment: Antilarval activity against third-instar larvae of Culex molestus assessed as mortality at 100 ug/L after 72 hrs. The class given is functional.

Calls of active or inactive are those of the source. The calls are words filed in the database; no cut-off is given here.
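Wherever Km is given: kinetic parameters for Trametes versicolor laccase, determined from a spectrophotometric readout.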
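Wherever kcat/Km is given: measured with the laccase enzyme of Trametes versicolor.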

Regarding `CC1(C)CCc2cc(C(C)(C)C)cc(C(C)(C)C)c2O1`, the Activity with Anopheles gambiae [1] is listed as 91.7%; with Anopheles gambiae [2], 5.77%.
Take `CC(C)(C)c1cc(C(C)(C)C=O)cc(C(C)(C)C)c1O`: the Activity with Anopheles gambiae [1] stood at 65%; in the experiment with Anopheles gambiae [2] it was 0%.
Take `Cc1ccc(O)c(N)c1`: the inhibition result with Trametes versicolor [3] was “inactive”. Further, the kcat/Km in the experiment with Trametes versicolor [4] came to 1.19e+06 M⁻¹ s⁻¹. In the experiment with Trametes versicolor [5], the Km amounted to 110 µM and the kcat came out at 131 s⁻¹.
As to `Oc1ccccc1O`, the kcat/Km in the experiment on Trametes versicolor [4] was 55800 M⁻¹ s⁻¹. In addition, in the experiment on Trametes versicolor [5], the Km turned out to be 600 µM and the kcat turned out to be 33.5 s⁻¹.
For `Nc1ccccc1N`, the kcat/Km in the experiment on Trametes versicolor [4] is 40300 M⁻¹ s⁻¹. Further, in the experiment with Trametes versicolor [5], the Km amounted to 430 µM and the kcat worked out at 17.3 s⁻¹.
`Nc1ccc(C(=O)O)cc1O`: the inhibition entry in the experiment on Trametes versicolor [3] was “inactive”. The kcat/Km in the experiment with Trametes versicolor [4] came to 250000 M⁻¹ s⁻¹. Further, in the experiment on Trametes versicolor [5], the Km is 170 µM and the kcat was 42.5 s⁻¹.
Consider `Oc1ccc(O)cc1` [HYDROQUINONE], for which, in the experiment on Anopheles gambiae [1], the Activity was determined as 5.38%. The Activity in the experiment on Anopheles gambiae [2] amounted to 1.25%. In addition, in the experiment on Trametes versicolor [4], the kcat/Km stood at 594 M⁻¹ s⁻¹. Further, in the experiment on Trametes versicolor [5], the Km stood at 20 µM and the kcat was determined as 119 s⁻¹.
With `Oc1cc(O)c(Br)c(Cl)c1O`, the Activity with Anopheles gambiae [1] is 11.4%. In the experiment with Anopheles gambiae [2], the Activity turned out to be 0%. For the same compound, in the experiment on Trametes versicolor [3], the inhibition entry is “inactive”. Also, the kcat/Km with Trametes versicolor [4] was 2.89e+06 M⁻¹ s⁻¹. For the same compound, in the experiment with Trametes versicolor [5], the Michaelis-Menten constant (Km) was determined as 50 µM and the kcat is 145 s⁻¹.
As to `CC(C)(C)c1cc(C(C)(C)CNCc2ccccc2)cc(C(C)(C)C)c1O.O=C(O)C(F)(F)F`, the Activity is listed as 7.7% with Anopheles gambiae [1] and 3.71% with Anopheles gambiae [2].
For `COc1c(O)cc(O)c(Br)c1Cl`, in the experiment with Trametes versicolor [3], the inhibition entry is “inactive”. In addition, the kcat/Km in the experiment on Trametes versicolor [4] stood at 1.37e+06 M⁻¹ s⁻¹. In addition, in the experiment on Trametes versicolor [5], the Km stood at 70 µM and the kcat worked out at 96 s⁻¹.
As for `COc1cc(C=O)cc(Cl)c1O`, the inhibition entry with Trametes versicolor [3] is “inactive”. In the experiment with Trametes versicolor [4], the kcat/Km is 47800 M⁻¹ s⁻¹. In the experiment on Trametes versicolor [5], the Km came out at 2200 µM and the kcat was 105 s⁻¹.
`CC(C)(Br)C(=O)c1cc(C(C)(C)C)c(O)c(C(C)(C)C)c1`: the Activity in the experiment with Anopheles gambiae [1] was determined as 60%; in the experiment with Anopheles gambiae [2], 0%.
With `Nc1cc(CO)ccc1O`, in the experiment on Trametes versicolor [3], the inhibition entry was “inactive”. Moreover, the kcat/Km in the experiment on Trametes versicolor [4] was found to be 788000 M⁻¹ s⁻¹. In the experiment with Trametes versicolor [5], the Km was 80 µM and the kcat worked out at 63 s⁻¹.
In the case of `CC(C)(C)c1cc(C(C)(C)/C=N/O)cc(C(C)(C)C)c1O`, the Activity in the experiment on Anopheles gambiae [1] was found to be 93.1%; in the experiment with Anopheles gambiae [2] it was 5.41%.
For the compound `O=Cc1cc(O)c(O)c(Cl)c1`, the inhibition entry with Trametes versicolor [3] is “inactive”. For the same compound, the kcat/Km with Trametes versicolor [4] amounted to 792000 M⁻¹ s⁻¹. For the same compound, in the experiment with Trametes versicolor [5], the Michaelis constant (Km) worked out at 40 µM and the kcat amounted to 31.7 s⁻¹.
Consider `COC1=CC(=O)C(N[C@@H](C)C(=O)OCc2ccccc2)=C(Cl)C1=O`, for which the values for the Activity in the experiment with Anopheles gambiae [1] and with Anopheles gambiae [2] were 6.66% and 5%, respectively.
As to `CC(C)(C)c1cc(C(C)(C)CO)cc(C(C)(C)C)c1O`, the Activity with Anopheles gambiae [1] was found to be 46.7%; in the experiment on Anopheles gambiae [2], 0%.
Regarding `COc1cc(O)c(O)c(Cl)c1Br`, the inhibition result in the experiment on Trametes versicolor [3] was “inactive”. Further, the kcat/Km in the experiment on Trametes versicolor [4] amounted to 2.24e+06 M⁻¹ s⁻¹. In the experiment with Trametes versicolor [5], the Km is 40 µM and the kcat was 89.7 s⁻¹.
Take `CC(C)=CCc1cc(C(C)(C)C)cc(C(C)(C)C)c1O`: the outcome in the experiment on Anopheles gambiae [6] was Active. Besides, the Activity in the experiment on Culex pipiens molestus came out at 60%; with Anopheles gambiae [1], 98.3%; in the experiment on Anopheles gambiae [2] it was 98.1%.
As to `CC(C)(C)c1cc(C(C)(C)c2ccccc2)cc(C(C)(C)C)c1O`, the values for the Activity with Anopheles gambiae [1] and in the experiment on Anopheles gambiae [2] were 100% and 93.3%, respectively.
In the case of `COc1cc(O)c(Br)c(Cl)c1O`, in the experiment with Trametes versicolor [3], the inhibition result is “inactive”. The kcat/Km with Trametes versicolor [4] came to 262000 M⁻¹ s⁻¹. Moreover, in the experiment on Trametes versicolor [5], the Km turned out to be 70 µM and the kcat turned out to be 18.3 s⁻¹.
In the case of `Nc1ccccc1O`, the kcat/Km in the experiment on Trametes versicolor [4] stood at 197000 M⁻¹ s⁻¹. In addition, in the experiment with Trametes versicolor [5], the Km was found to be 190 µM and the kcat stood at 37.5 s⁻¹.
As for `Nc1cc(C(=O)O)ccc1O`, the inhibition result with Trametes versicolor [3] is “inactive”. For the same compound, the kcat/Km in the experiment with Trametes versicolor [4] stood at 698000 M⁻¹ s⁻¹. Besides, in the experiment on Trametes versicolor [5], the Km was 70 µM and the kcat worked out at 48.8 s⁻¹.
On to `CC(C)(C)c1cc(C(C)(C)C(=O)[O-])cc(C(C)(C)C)c1O.[Na+]`, for which the Activity in the experiment with Anopheles gambiae [1] stood at 12.3%; in the experiment on Anopheles gambiae [2], 5.5%.

For the origin of these results see ChEMBL document CHEMBL2202957, “Redox potentials, laccase oxidation, and antilarval activities of substituted phenols” (2012).
